# Screening data as filed in PubChem.
# Only some compounds are listed: those with a hit (about 1.2% of all), similar ones and a draw of the others.
# GC-A act = GC-A (human) enzyme activation; hit rate 0.14% among 370,000; HEK293 GC-A cells, cGMP TR-FRET, EC30 ANP; 0% at EC30 ANP, 100% saturating ANP; AID 1671463; activation, % at 10 µM; in the data active = activation above about 40%
# ASAP1 inh = blocks human ASAP1-stimulated Arf1 GTP hydrolysis. Q9ULH1. AID 624377. GDP FP detection. hit rate 0.19% among 360,000. inhibition, % at 16.5 µM; in the data active = inhibition above about 25%;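 also: 0% = vehicle with enzyme and substrate and 100% = no enzyme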
# ARFGAP1 inhibitor = rat ARFGAP1 inhibition | Q62848 | Arfgap1-stimulated ARF1 GTP hydrolysis, GDP FP detection | inhibition, % at 16.5 µM | hit rate 0.26% among 360,000;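 active = inhibition above a per-plate limit, mean inhibition of low control wells plus 3 SD, cut at about 25% in these data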;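 also: 0% = DMSO wells with enzyme and 100% = wells lacking Arfgap1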
#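 Replicates: Single well per compound | Assay system: Truncated rat Arfgap1 GAP domain | Control set: No-Arfgap1 wells (100%) versus DMSO full-reaction wells (0%) | Times: Enzyme reaction 120 min at 25 °C after 20 min preincubation | Reagent: Human ARF1(Δ1-17)-GTP substrate | Measured by: Tracer-displacement fluorescence polarization with EDTA stop, 620/688 nm | Measure: Percent inhibition of Arfgap1-stimulated GTP hydrolysis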
# GC-B act = GC-B (human) receptor activation. HEK293-GC-B cells, CNP EC30, cGMP TR-FRET; 0% at EC30 CNP, 100% saturating CNP. activation, % at 10 µM. hit rate 0.11% among 370,000;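 active = activation at 10 µM reaching about 35% in either raw or pattern-adjusted values, limit read from the data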
# Target sequence (P20594 whole entry, looked up): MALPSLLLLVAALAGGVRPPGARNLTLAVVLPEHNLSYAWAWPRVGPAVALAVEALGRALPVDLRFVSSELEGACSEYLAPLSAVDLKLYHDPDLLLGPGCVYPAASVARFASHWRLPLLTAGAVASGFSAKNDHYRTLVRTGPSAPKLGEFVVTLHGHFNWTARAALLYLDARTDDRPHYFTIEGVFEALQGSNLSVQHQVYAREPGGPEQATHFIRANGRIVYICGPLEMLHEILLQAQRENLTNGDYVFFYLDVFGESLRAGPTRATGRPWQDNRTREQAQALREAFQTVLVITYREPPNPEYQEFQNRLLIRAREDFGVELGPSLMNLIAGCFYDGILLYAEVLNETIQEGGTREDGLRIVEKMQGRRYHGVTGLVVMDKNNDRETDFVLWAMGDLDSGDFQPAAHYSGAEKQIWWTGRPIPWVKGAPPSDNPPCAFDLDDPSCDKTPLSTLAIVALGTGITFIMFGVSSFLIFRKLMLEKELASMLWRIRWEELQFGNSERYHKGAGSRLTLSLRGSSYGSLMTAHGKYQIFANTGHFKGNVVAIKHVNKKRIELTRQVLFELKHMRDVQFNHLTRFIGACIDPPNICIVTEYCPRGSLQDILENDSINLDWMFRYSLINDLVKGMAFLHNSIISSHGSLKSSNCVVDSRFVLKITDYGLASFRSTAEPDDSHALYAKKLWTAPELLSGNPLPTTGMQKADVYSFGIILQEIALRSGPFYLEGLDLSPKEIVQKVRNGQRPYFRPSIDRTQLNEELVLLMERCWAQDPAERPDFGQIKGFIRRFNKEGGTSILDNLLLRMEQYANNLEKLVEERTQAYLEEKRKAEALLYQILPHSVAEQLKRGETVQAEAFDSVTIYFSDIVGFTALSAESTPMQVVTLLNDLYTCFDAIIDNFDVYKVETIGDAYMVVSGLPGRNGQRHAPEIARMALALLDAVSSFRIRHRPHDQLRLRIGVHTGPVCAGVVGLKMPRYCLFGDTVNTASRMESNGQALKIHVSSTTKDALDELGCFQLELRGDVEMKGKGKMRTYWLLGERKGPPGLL
# HCV core dimer = HCV core protein dimerization inhibition; TR-FRET GST/Flag-core106 dimerization, 1536-well; inhibition, % at 5 µM; hit rate 0.33% among 300,000;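 active = inhibition above the mean of all tested compounds plus 3 SD, set per screening campaign, cut at about 45% in these data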
#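 Assay system: tagged HCV core106 pair (GST and Flag); medium: KF-containing HEPES buffer, pH 7.45, DTT, CHAPS, BSA; also added: Eu donor and XL665 acceptor anti-tag antibodies; dosing: 5 µM single dose; timing: compound-protein-antibody incubation 4 h at 22.5 °C; signal: TR-FRET 671 and 617 nm emission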
# CTSL1 counter = cathepsin L1 inhibition, PFM18AAP counter-screen. recombinant F. hepatica cathepsin L1, Z-Leu-Arg-MCA fluorescence. inhibition, % at 5.96 µM. hit rate 0.49% among 300,000. AID 1906;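 active = inhibition above the mean of all tested compounds plus 3 SD, set per screening campaign, cut at about 17% in these data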;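 also: 0% = plate median of test compound wells and 100% = 1 µM Z-Phe-Ala-diazomethylketone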
# Numbers without * were called inactive; . = not tested or not shown.
SMILES,GC-A act,ASAP1 inh,ARFGAP1 inhibitor,GC-B act,HCV core dimer,CTSL1 counter
COCCCn1c(N)c(C(=O)OCCOC)c2nc3ccccc3nc21,-1,14,7,1,1,1
O=c1c2ccccc2nc(/C=C/c2ccccc2F)n1-c1ccccc1O,-3,10,4,0,11,-2
O=C1C(=O)c2ccccc2-c2ccccc21,5,-18,-9,-3,44,110*
CC1(C)CC(=O)C(C2(O)C(=O)NC(=O)NC2=O)=C(O)C1,1,9,2,-1,-13,2
Cc1ccc(N2C(=O)/C(=C/c3ccc(CN(CCC#N)S(C)(=O)=O)o3)C(=O)NC2=S)cc1C,.,.,.,.,51*,7
CCC1CCCCN1P(=O)(c1ccc(C)o1)C(C)(C)C (stereo not drawn),-6,-14,5,1,-4,4
O=c1[nH]c(=S)n(Cc2ccco2)c(O)c1C=NCc1cccs1,5,9,-6,0,55*,5
CN1CCN(c2ccc([N+](=O)[O-])c3no[n+]([O-])c23)CC1,-3,-7,8,-3,-12,18*
CCCc1[nH]nc2c1C1(C(=O)N(Cc3ccccc3)c3ccccc31)C(C(=O)OC)=C(N)O2 (stereo not drawn),-17,-3,0,-21,10,0
Cc1cccc(N2C(=O)/C(=C/c3ccc(CN(CCC#N)S(C)(=O)=O)o3)C(=O)NC2=S)c1,0,-1,-8,1,18,6
CC(=O)C1C2c3ccccc3OC1(C)N=c1s/c(=C/c3cn(C)nc3C)c(=O)n12 (stereo not drawn),-4,6,5,-2,-1,34*
O=C1NC(=O)N(c2ccccc2)C(=O)/C1=C/C=C/c1ccco1,24,2,5,3,5,-4
CCN(CC)C(=O)Cn1cc(/C=C2\C(=O)NC(=O)N(c3ccccc3F)C2=O)c2ccccc21,44*,-11,11,16,8,-2
CCOC(=O)c1c(N)n(Cc2ccc(OC)cc2)c2nc3ccccc3nc12,46*,-9,10,44*,.,.
O=[N+]([O-])c1ccccc1Cl,3,0,1,0,.,.
COCCOC(=O)c1c(N)n(Cc2ccc(OC)cc2)c2nc3ccccc3nc12,47*,10,6,47*,9,2
O=C1NC(=O)C(Sc2ccccc2[N+](=O)[O-])C(=O)N1,4,42*,22,4,-9,1
[Cl][Pt+2][Cl].[NH-]C1CCCCC1[NH-] (stereo not drawn),7,-6,0,4,1,40*
COC(=O)c1c(N)n(Cc2ccc(OC)cc2)c2nc3ccccc3nc12,48*,11,-15,43*,13,5
COc1ccc(-c2nc3ccccc3c(=O)n2-c2ccc(OC)cc2)cc1,0,11,-1,1,1,-5
CCn1nc(-c2ccccc2)nc2c(=O)n(C)c(=O)nc1-2,.,.,.,.,48*,114*
O=C(CNCc1c(F)cccc1F)N1CCC2(CC1)OCCO2,1,.,.,-5,.,.
CC(c1ccc(F)cc1)n1cc(C(=O)NCc2ccc3c(c2)OCO3)nn1 (stereo not drawn),2,-6,-9,-3,-3,-3
COC(=O)C1C2c3ccccc3OC1(C)N=c1s/c(=C/c3cnn(C)c3)c(=O)n12 (stereo not drawn),1,-5,-5,-1,-3,2
O=C(COc1ccc(Cl)cc1)N1CCN(Cc2ccc([N+](=O)[O-])cc2)CC1,-1,4,-3,-7,9,0
COc1ccc(N=Cc2c(O)n(-c3ccc(C)cc3)c(=O)[nH]c2=O)cc1,-1,-10,-7,2,5,-1
CN(C)c1ccc(/C=C/C=C2/C(=O)NC(=O)N(c3ccccc3)C2=O)cc1,5,28*,5,-13,.,.
COc1cc(/C=C/c2nc3ccccc3c(=O)n2-c2ccc(O)cc2)ccc1O,13,18,4,35*,16,2
